Data from ChEMBL document CHEMBL3044834, “Novel protoporphyrinogen oxidase inhibitors: 3H-pyrazolo[3,4-d][1,2,3]triazin-4-one derivatives” (J Agric Food Chem, 2008).

Tests used:
Type in all cases: functional
[1] = system: Brassica rapa subsp. oleifera; experiment: Herbicidal activity against Brassica rapa subsp. oleifera assessed as inhibition of fresh weed plant weight at 375 g/ha using pre-emergence treatment protocol
Digitaria sanguinalis [2] = experiment: Herbicidal activity against Digitaria sanguinalis (hairy crabgrass) assessed as inhibition of fresh weed plant weight at 375 g/ha using post-emergence treatment protocol
In short: (§1)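 Test compounds made up as emulsions by dissolving in 100 µL N,N-dimethylformamide, then adding a little Tween 20 and water. For post-emergence, weed seedlings at one leaf and one stem were sprayed at the same rates as the pre-emergence test. Fresh weight was recorded 15 days after treatment and expressed as percent inhibition versus controls. All treatments were run in triplicate.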

Digitaria sanguinalis [3] = experiment: Herbicidal activity against Digitaria sanguinalis (hairy crabgrass) assessed as inhibition of fresh weed plant weight at 1500 g/ha using pre-emergence treatment protocol
Digitaria sanguinalis [4] = experiment: Herbicidal activity against Digitaria sanguinalis (hairy crabgrass) assessed as inhibition of fresh weed plant weight at 375 g/ha using pre-emergence treatment protocol
Digitaria sanguinalis [5] = experiment: Herbicidal activity against Digitaria sanguinalis (hairy crabgrass) assessed as inhibition of fresh weed plant weight at 750 g/ha using pre-emergence treatment protocol
Amaranthus retroflexus [6] = experiment: Herbicidal activity against Amaranthus retroflexus assessed as inhibition of fresh weed plant weight at 1500 g/ha using pre-emergence treatment protocol
Amaranthus retroflexus [7] = experiment: Herbicidal activity against Amaranthus retroflexus assessed as inhibition of fresh weed plant weight at 187.5 g/ha using pre-emergence treatment protocol
[8] = system: Brassica rapa subsp. oleifera; experiment: Herbicidal activity against Brassica rapa subsp. oleifera assessed as inhibition of fresh weed plant weight at 750 g/ha using post-emergence treatment protocol; in short: as §1
[9] = system: Brassica rapa subsp. oleifera; experiment: Herbicidal activity against Brassica rapa subsp. oleifera assessed as inhibition of fresh weed plant weight at 375 g/ha using post-emergence treatment protocol; in short: as §1
Amaranthus retroflexus [10] = experiment: Herbicidal activity against Amaranthus retroflexus assessed as inhibition of fresh weed plant weight at 375 g/ha using pre-emergence treatment protocol
Echinochloa crus-galli [11] = experiment: Herbicidal activity against Echinochloa crus-galli (barnyard grass) assessed as inhibition of fresh weed plant weight at 187.5 g/ha using pre-emergence treatment protocol; in short: as §1
[12] = system: Brassica rapa subsp. oleifera; experiment: Herbicidal activity against Brassica rapa subsp. oleifera assessed as inhibition of fresh weed plant weight at 1500 g/ha using pre-emergence treatment protocol
Echinochloa crus-galli [13] = experiment: Herbicidal activity against Echinochloa crus-galli (barnyard grass) assessed as inhibition of fresh weed plant weight at 375 g/ha using pre-emergence treatment protocol; in short: as §1
Echinochloa crus-galli [14] = experiment: Herbicidal activity against Echinochloa crus-galli (barnyard grass) assessed as inhibition of fresh weed plant weight at 375 g/ha using post-emergence treatment protocol; in short: as §1
[15] = system: Brassica rapa subsp. oleifera; experiment: Herbicidal activity against Brassica rapa subsp. oleifera assessed as inhibition of fresh weed plant weight at 750 g/ha using pre-emergence treatment protocol
Digitaria sanguinalis [16] = experiment: Herbicidal activity against Digitaria sanguinalis (hairy crabgrass) assessed as inhibition of fresh weed plant weight at 187.5 g/ha using post-emergence treatment protocol; in short: as §1
Digitaria sanguinalis [17] = experiment: Herbicidal activity against Digitaria sanguinalis (hairy crabgrass) assessed as inhibition of fresh weed plant weight at 1500 g/ha using post-emergence treatment protocol; in short: as §1
Amaranthus retroflexus [18] = experiment: Herbicidal activity against Amaranthus retroflexus assessed as inhibition of fresh weed plant weight at 750 g/ha using post-emergence treatment protocol; in short: as §1
Echinochloa crus-galli [19] = experiment: Herbicidal activity against Echinochloa crus-galli (barnyard grass) assessed as inhibition of fresh weed plant weight at 1500 g/ha using post-emergence treatment protocol; in short: as §1
[20] = system: Brassica rapa subsp. oleifera; experiment: Herbicidal activity against Brassica rapa subsp. oleifera assessed as inhibition of fresh weed plant weight at 187.5 g/ha using pre-emergence treatment protocol
Amaranthus retroflexus [21] = experiment: Herbicidal activity against Amaranthus retroflexus assessed as inhibition of fresh weed plant weight at 1500 g/ha using post-emergence treatment protocol; in short: as §1
[22] = system: Brassica rapa subsp. oleifera; experiment: Herbicidal activity against Brassica rapa subsp. oleifera assessed as inhibition of fresh weed plant weight at 1500 g/ha using post-emergence treatment protocol; in short: as §1
Amaranthus retroflexus [23] = experiment: Herbicidal activity against Amaranthus retroflexus assessed as inhibition of fresh weed plant weight at 375 g/ha using post-emergence treatment protocol; in short: as §1
Echinochloa crus-galli [24] = experiment: Herbicidal activity against Echinochloa crus-galli (barnyard grass) assessed as inhibition of fresh weed plant weight at 187.5 g/ha using post-emergence treatment protocol; in short: as §1
[25] = system: Brassica rapa subsp. oleifera; experiment: Herbicidal activity against Brassica rapa subsp. oleifera assessed as inhibition of fresh weed plant weight at 187.5 g/ha using post-emergence treatment protocol; in short: as §1
Echinochloa crus-galli [26] = experiment: Herbicidal activity against Echinochloa crus-galli (barnyard grass) assessed as inhibition of fresh weed plant weight at 750 g/ha using pre-emergence treatment protocol
Echinochloa crus-galli [27] = experiment: Herbicidal activity against Echinochloa crus-galli (barnyard grass) assessed as inhibition of fresh weed plant weight at 1500 g/ha using pre-emergence treatment protocol
Digitaria sanguinalis [28] = experiment: Herbicidal activity against Digitaria sanguinalis (hairy crabgrass) assessed as inhibition of fresh weed plant weight at 750 g/ha using post-emergence treatment protocol; in short: as §1
Digitaria sanguinalis [29] = experiment: Herbicidal activity against Digitaria sanguinalis (hairy crabgrass) assessed as inhibition of fresh weed plant weight at 187.5 g/ha using pre-emergence treatment protocol
Amaranthus retroflexus [30] = experiment: Herbicidal activity against Amaranthus retroflexus assessed as inhibition of fresh weed plant weight at 187.5 g/ha using post-emergence treatment protocol; in short: as §1
Amaranthus retroflexus [31] = experiment: Herbicidal activity against Amaranthus retroflexus assessed as inhibition of fresh weed plant weight at 750 g/ha using pre-emergence treatment protocol; in short: as §1
Echinochloa crus-galli [32] = experiment: Herbicidal activity against Echinochloa crus-galli (barnyard grass) assessed as inhibition of fresh weed plant weight at 750 g/ha using post-emergence treatment protocol; in short: as §1

SMILES	inhibition at 375 g/ha [1]	inhibition at 375 g/ha (Digitaria sanguinalis [2])	inhibition at 1500 g/ha (Digitaria sanguinalis [3])	inhibition at 375 g/ha (Digitaria sanguinalis [4])	inhibition at 750 g/ha (Digitaria sanguinalis [5])	inhibition at 1500 g/ha (Amaranthus retroflexus [6])	inhibition at 187.5 g/ha (Amaranthus retroflexus [7])	inhibition at 750 g/ha [8]	inhibition at 375 g/ha [9]	inhibition at 375 g/ha (Amaranthus retroflexus [10])	inhibition at 187.5 g/ha (Echinochloa crus-galli [11])	inhibition at 1500 g/ha [12]	inhibition at 375 g/ha (Echinochloa crus-galli [13])	inhibition at 375 g/ha (Echinochloa crus-galli [14])	inhibition at 750 g/ha [15]	inhibition at 187.5 g/ha (Digitaria sanguinalis [16])	inhibition at 1500 g/ha (Digitaria sanguinalis [17])	inhibition at 750 g/ha (Amaranthus retroflexus [18])	inhibition at 1500 g/ha (Echinochloa crus-galli [19])	inhibition at 187.5 g/ha [20]	further results
C#CCOc1cc(-n2nnc3c(cnn3CC=C)c2=O)c(F)cc1Cl	0%	0%	37.4%	13%	17.4%	87%	21.3%	7.4%	3.4%	27.9%	0%	7.4%	0%	11.2%	0%	0%	41.3%	41.5%	38.3%	0%	inhibition at 1500 g/ha (Amaranthus retroflexus [21]): 88.6%; inhibition at 1500 g/ha [22]: 18.5%; inhibition at 375 g/ha (Amaranthus retroflexus [23]): 12.2%; inhibition at 187.5 g/ha (Echinochloa crus-galli [24]): 7.3%; inhibition at 187.5 g/ha [25]: 0%; inhibition at 750 g/ha (Echinochloa crus-galli [26]): 0%; inhibition at 1500 g/ha (Echinochloa crus-galli [27]): 0%; inhibition at 750 g/ha (Digitaria sanguinalis [28]): 19.4%; inhibition at 187.5 g/ha (Digitaria sanguinalis [29]): 6.5%; inhibition at 187.5 g/ha (Amaranthus retroflexus [30]): 7.3%; inhibition at 750 g/ha (Amaranthus retroflexus [31]): 41%; inhibition at 750 g/ha (Echinochloa crus-galli [32]): 17.1%
C=CCOc1cc(-n2nnc3nn(CC=C)cc3c2=O)c(F)cc1Cl	13.4%	33.3%	18%	4.3%	8.7%	100%	100%	32.6%	8.6%	100%	0%	50.7%	18.4%	16.1%	23.9%	22.2%	60.7%	100%	35.8%	3%	inhibition at 1500 g/ha (Amaranthus retroflexus [21]): 100%; inhibition at 1500 g/ha [22]: 60.8%; inhibition at 375 g/ha (Amaranthus retroflexus [23]): 100%; inhibition at 187.5 g/ha (Echinochloa crus-galli [24]): 14.1%; inhibition at 187.5 g/ha [25]: 6.3%; inhibition at 750 g/ha (Echinochloa crus-galli [26]): 22.1%; inhibition at 1500 g/ha (Echinochloa crus-galli [27]): 39.6%; inhibition at 750 g/ha (Digitaria sanguinalis [28]): 44.4%; inhibition at 187.5 g/ha (Digitaria sanguinalis [29]): 0%; inhibition at 187.5 g/ha (Amaranthus retroflexus [30]): 36.6%; inhibition at 750 g/ha (Amaranthus retroflexus [31]): 100%; inhibition at 750 g/ha (Echinochloa crus-galli [32]): 18%
C=CCN1C(=O)COc2cc(F)c(-n3nnc4c(cnn4CCC)c3=O)cc21	82.8%	25%	90.7%	67.4%	71.7%	100%	67.2%	78.9%	45.1%	77%	42.9%	100%	55%	2.3%	100%	8.3%	52.8%	100%	20.1%	26.9%	inhibition at 1500 g/ha (Amaranthus retroflexus [21]): 100%; inhibition at 1500 g/ha [22]: 97.5%; inhibition at 375 g/ha (Amaranthus retroflexus [23]): 100%; inhibition at 187.5 g/ha (Echinochloa crus-galli [24]): 1.5%; inhibition at 187.5 g/ha [25]: 12.6%; inhibition at 750 g/ha (Echinochloa crus-galli [26]): 62.8%; inhibition at 1500 g/ha (Echinochloa crus-galli [27]): 86.4%; inhibition at 750 g/ha (Digitaria sanguinalis [28]): 33.3%; inhibition at 187.5 g/ha (Digitaria sanguinalis [29]): 37%; inhibition at 187.5 g/ha (Amaranthus retroflexus [30]): 48.8%; inhibition at 750 g/ha (Amaranthus retroflexus [31]): 100%; inhibition at 750 g/ha (Echinochloa crus-galli [32]): 7.3%
C=CCOc1cc(-n2nnc3c(cnn3CC=C)c2=O)c(F)cc1Cl	11.9%	0%	10.5%	0%	4.3%	60.1%	1.6%	2.9%	0%	27.9%	6.5%	30.5%	10%	18%	16.4%	0%	23.1%	100%	32.3%	9%	inhibition at 1500 g/ha (Amaranthus retroflexus [21]): 100%; inhibition at 1500 g/ha [22]: 10.3%; inhibition at 375 g/ha (Amaranthus retroflexus [23]): 85.4%; inhibition at 187.5 g/ha (Echinochloa crus-galli [24]): 2.4%; inhibition at 187.5 g/ha [25]: 0%; inhibition at 750 g/ha (Echinochloa crus-galli [26]): 16.9%; inhibition at 1500 g/ha (Echinochloa crus-galli [27]): 30.1%; inhibition at 750 g/ha (Digitaria sanguinalis [28]): 11.1%; inhibition at 187.5 g/ha (Digitaria sanguinalis [29]): 0%; inhibition at 187.5 g/ha (Amaranthus retroflexus [30]): 12.2%; inhibition at 750 g/ha (Amaranthus retroflexus [31]): 34.4%; inhibition at 750 g/ha (Echinochloa crus-galli [32]): 22%
C=CCN1C(=O)COc2cc(F)c(-n3nnc4nn(CCC)cc4c3=O)cc21	55.2%	0%	78.6%	39.1%	54.3%	100%	27.9%	33.7%	29.1%	100%	10.8%	88.7%	16%	2.4%	69.4%	0%	0%	100%	11.2%	13.4%	inhibition at 1500 g/ha (Amaranthus retroflexus [21]): 100%; inhibition at 1500 g/ha [22]: 50.3%; inhibition at 375 g/ha (Amaranthus retroflexus [23]): 85.4%; inhibition at 187.5 g/ha (Echinochloa crus-galli [24]): 0%; inhibition at 187.5 g/ha [25]: 0%; inhibition at 750 g/ha (Echinochloa crus-galli [26]): 35.9%; inhibition at 1500 g/ha (Echinochloa crus-galli [27]): 60.4%; inhibition at 750 g/ha (Digitaria sanguinalis [28]): 0%; inhibition at 187.5 g/ha (Digitaria sanguinalis [29]): 4.3%; inhibition at 187.5 g/ha (Amaranthus retroflexus [30]): 7.3%; inhibition at 750 g/ha (Amaranthus retroflexus [31]): 100%; inhibition at 750 g/ha (Echinochloa crus-galli [32]): 5.4%
C#CCN1C(=O)COc2cc(F)c(-n3nnc4c(cnn4CCC)c3=O)cc21	67.9%	5.6%	100%	91.3%	93.5%	100%	37.7%	70.3%	64.6%	73.8%	43.7%	98.1%	80.1%	19%	82.1%	0%	33.9%	87.8%	91.5%	63.4%	inhibition at 1500 g/ha (Amaranthus retroflexus [21]): 99.6%; inhibition at 1500 g/ha [22]: 90.7%; inhibition at 375 g/ha (Amaranthus retroflexus [23]): 41.5%; inhibition at 187.5 g/ha (Echinochloa crus-galli [24]): 0.5%; inhibition at 187.5 g/ha [25]: 35.4%; inhibition at 750 g/ha (Echinochloa crus-galli [26]): 87%; inhibition at 1500 g/ha (Echinochloa crus-galli [27]): 95.4%; inhibition at 750 g/ha (Digitaria sanguinalis [28]): 16.7%; inhibition at 187.5 g/ha (Digitaria sanguinalis [29]): 80.4%; inhibition at 187.5 g/ha (Amaranthus retroflexus [30]): 14.6%; inhibition at 750 g/ha (Amaranthus retroflexus [31]): 100%; inhibition at 750 g/ha (Echinochloa crus-galli [32]): 61%
